In the library only some 2.9% were active in any assay of this set; here they are far more common.
S100A4 inh HTS – inhibitors of S100A4-myosin IIA peptide binding, primary screen, biochemical, fluorescence polarization, TAMRA-MyoIIA peptide; hit rate 0.14% among 360,000; inhibition, % at 10.7 µM; Protein S100-A4 (Homo sapiens), P26447;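 active = mean inhibition of at least 70% across replicates, with every replicate also reaching that level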
Target sequence (P26447 whole entry, looked up): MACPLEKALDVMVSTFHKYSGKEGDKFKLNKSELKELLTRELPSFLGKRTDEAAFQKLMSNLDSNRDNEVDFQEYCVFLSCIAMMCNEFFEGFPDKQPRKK
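Material: S100A4 monomer protein / Buffer or medium: 50 mM HEPES pH 7.2, 10 mM CaCl2, 100 mM KCl / Times: 5 min incubation before reading / Benchmarks: neutral control DMSO, positive control TFP / Reagent: labelled myosin peptide probe, 5 nM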
Statin myotox sup – suppressors of statin myotoxicity in C2C12 myotubes, primary screen, cell-based, single point, plate reader. C2C12 myotubes + simvastatin, ATP luminescence, 48 h; scaled: DMSO 0, geranylgeraniol control 100. rescue of ATP level, % at 7.49 µM. hit rate 0.78% among 330,000. AID 602340, 2012;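 active = mean ATP rescue above about 67%, or every replicate alone reaching that limit, limit read from the data, passing the limit was not always enough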;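 also: myotubes were challenged with 10 µM simvastatin during compound exposure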
SIRT5 inh – SIRT5 desuccinylase inhibitors, primary screen, biochemical, fluorescence imaging, single point, set 5; NAD-dependent protein deacylase sirtuin-5, mitochondrial (Homo sapiens), Q9NXA8; Purified SirT5, succinyl-peptide AMC, trypsin-coupled fluorescence; inhibition, % at 15 µM; hit rate 1.1% among 330,000; AID 652115, 2013; in the data active = inhibition above about 15%
Target sequence (Q9NXA8 whole entry, looked up): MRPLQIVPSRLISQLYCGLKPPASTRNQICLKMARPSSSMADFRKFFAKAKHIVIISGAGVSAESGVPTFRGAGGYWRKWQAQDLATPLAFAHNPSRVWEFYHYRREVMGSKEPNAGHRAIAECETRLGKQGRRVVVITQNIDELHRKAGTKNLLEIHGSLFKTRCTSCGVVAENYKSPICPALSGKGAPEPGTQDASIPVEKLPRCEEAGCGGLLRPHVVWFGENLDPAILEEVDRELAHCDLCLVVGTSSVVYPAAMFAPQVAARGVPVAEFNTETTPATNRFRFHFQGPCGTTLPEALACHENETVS
PGC1a acetyl inh – inhibitors of PGC1a acetylation signal, primary screen, cell-based, U2OS, AlphaScreen, inhibitor mode | inhibition, % at 15.6 µM | AlphaScreen anti-acetyl-lysine; with virally co-expressed GCN5 acetyltransferase | AID 651687, 2012 | hit rate 0.17% among 350,000;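 active = every replicate shows inhibition of at least 40%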
DENV2 CPE rescue – inhibitors of DENV2 cytopathic effect, primary screen, cell-based, plate reader, single concentration; DENV2-infected cells, cytopathic effect rescue; CPE inhibition, % at 9.99 µM; hit rate 1.7% among 350,000; in the data active = CPE inhibition above about 20%, passing the limit was not always enough; tested in BHK-21 cells
Of the large screens only hits and unclear results are named; the others gave an inactive call; ! = not active in a repeat.

COc1ccc(C#Cc2ccc([C@@H]3[C@@H](CO)N4CCCCN(S(=O)(=O)c5ccccc5)C[C@@H]34)cc2)cc1	DENV2 CPE rescue 32
CC(=O)C[C@H](O)CC(=O)[C@H]1OC(=O)CCCCC/C=C/Cc2ccccc21	none (no result: SIRT5 inh)
O=C(NC1CCCC(C(F)(F)F)C1)c1ccc([N+](=O)[O-])o1 (stereo unspecified)	none (no result: PGC1a acetyl inh)
COc1ccc(S(=O)(=O)Nc2ccc3c(c2)C(=O)N([C@@H](C)CO)C[C@@H](C)[C@H](CN(C)C(=O)Nc2c(C)noc2C)OCCCC[C@H](C)O3)cc1	Statin myotox sup 89
Cc1ccc(NC(=O)N2CCN(c3ccccn3)CC2)cc1	Statin myotox sup 92
Cc1cccc2cc(COC(=O)c3cccnc3)c(=O)[nH]c12	Statin myotox sup 102 (no result: S100A4 inh HTS, SIRT5 inh, DENV2 CPE rescue)
CCn1c(C)nc2cc(C(=O)NNC(=O)Nc3ccc(Cl)c(Cl)c3)ccc21	SIRT5 inh 18 (no result: Statin myotox sup, PGC1a acetyl inh)
O=C(C[C@H]1CC[C@@H]2[C@H](COC[C@H](O)CN2CCC(F)(F)F)O1)NCc1ccc(Oc2ccccc2)cc1	Statin myotox sup 72 (no result: S100A4 inh HTS, SIRT5 inh)
COc1ccc(NC(=O)N(C)C[C@H]2Oc3c(NC(=O)Nc4ccccc4)cccc3C(=O)N([C@@H](C)CO)C[C@H]2C)cc1	none
CC(=O)Nc1cccc(C(=O)NC2CCCc3c2cnn3-c2ccccc2F)c1 (stereo unspecified)	S100A4 inh HTS 198.5
COCC(=O)N1CCCCN2[C@@H](CO)[C@@H](c3ccc(-c4ccc(C)cc4)cc3)[C@@H]2C1	DENV2 CPE rescue 65.7
O=C([C@H]1[C@H](CO)[C@H]2Cn3c(cccc3=O)[C@@H]1N2CC1CCCC1)N1CCOCC1	DENV2 CPE rescue 23.2 (no result: Statin myotox sup)
CNC[C@@H]1OCCCC[C@@H](C)Oc2ccc(NS(=O)(=O)c3c(C)noc3C)cc2C(=O)N([C@@H](C)CO)C[C@H]1C	DENV2 CPE rescue 28.7 (no result: S100A4 inh HTS, Statin myotox sup, SIRT5 inh)
C[C@@H]1CN([C@H](C)CO)S(=O)(=O)c2ccc(C#CC3CC3)cc2O[C@@H]1CN(C)Cc1ccccc1F	none
CCOC(=O)C1(C)CCN1C(=O)c1cccc(Cl)c1 (stereo unspecified)	SIRT5 inh 32
Cc1ccc(NC(=O)/C(C#N)=C/c2cccs2)c(C)c1	none (no result: S100A4 inh HTS, Statin myotox sup, SIRT5 inh, DENV2 CPE rescue)
Cc1ccc(S(=O)(=O)Nc2ccc3c(c2)CC(=O)N([C@@H](C)CO)C[C@@H](C)[C@@H](CN(C)C(=O)Nc2ccccc2)O3)cc1	DENV2 CPE rescue 38.8
Cc1ccc(NC(=O)c2cc3ccccc3cc2O)cc1	none
C[C@H]1CN([C@@H](C)CO)C(=O)c2cc(-c3ccccc3)cnc2O[C@@H]1CN(C)C(=O)c1ccccc1F	DENV2 CPE rescue inconclusive
Cc1noc(C)c1S(=O)(=O)N(C)C[C@@H]1OCc2cn(nn2)CCCC(=O)N([C@H](C)CO)C[C@H]1C	none
Cc1noc(C)c1S(=O)(=O)Nc1ccc2c(c1)CC(=O)N([C@H](C)CO)C[C@@H](C)[C@H](CN(C)Cc1ccccc1)O2	DENV2 CPE rescue 21.6 (no result: SIRT5 inh, PGC1a acetyl inh)
Cc1cc2nc(/C=C/c3nc4cc(C)c(C)cc4[nH]3)[nH]c2cc1C	none
CCOC(=O)c1ccc(-c2c(-c3ccc4c(c3)OCO4)noc2-c2ccsc2)cc1F	none
CCC/C(=C1/c2ccccc2C(=O)N1c1ccccc1)c1cnc(OC)nc1	DENV2 CPE rescue inconclusive
Cc1noc(C)c1S(=O)(=O)N(C)C[C@@H]1OCCCC[C@@H](C)Oc2ccc(NC(=O)Nc3ccc4c(c3)OCO4)cc2C(=O)N([C@@H](C)CO)C[C@H]1C	none (no result: S100A4 inh HTS, Statin myotox sup, SIRT5 inh)
C[C@@H]1CCCCO[C@H](CN(C)CC2CCCCC2)[C@@H](C)CN([C@H](C)CO)C(=O)c2cc(NC(=O)Nc3ccccc3)ccc2O1	DENV2 CPE rescue 20.5 (no result: Statin myotox sup)
CC1(C)N=C(N)N=C(N)N1c1cc(Cl)ccc1Cl	none
C=CCc1c(C)[nH]c2ccc(C)cc2c1=O	Statin myotox sup 95.1 (no result: S100A4 inh HTS, SIRT5 inh, DENV2 CPE rescue)
COc1ccc(/C=C2\SC(=O)N(CCCC(=O)Nc3ccc(C(=O)O)cc3)C2=O)cc1	DENV2 CPE rescue 97 (no result: SIRT5 inh)
C[C@@H]1CN([C@H](C)CO)C(=O)Cc2cc(NC(=O)c3ccncc3)ccc2O[C@@H]1CN(C)Cc1ccc(Cl)c(Cl)c1	Statin myotox sup 70
CCC(=O)N1CC2(CN(Cc3ccc(Cl)cc3)C2)c2c(n(C)c3cc(OC)ccc23)[C@H]1CO	none (no result: Statin myotox sup)
N=C1/C(=C\c2ccc(-c3cccc(Cl)c3)o2)C(=O)N=C2SC=C(c3ccccc3)N12	DENV2 CPE rescue 67 (no result: Statin myotox sup, PGC1a acetyl inh)

High-throughput results: PubChem, Broad Institute
